# Test results taken from ChEMBL document CHEMBL1138807, “4,5-dihydro-1H-pyrazole derivatives with inhibitory nNOS activity in rat brain: synthesis and structure-activity relationships” (J Med Chem, 2004).
# Key:
# [1] = biological target: Nitric oxide synthase 1 (Rattus norvegicus) (UniProt P29476); test: Percent inhibition towards rat striatal neuronal nitric oxide synthase (nNOs) at 1 mM concentration (value is mean +/- SEM)
# Procedure, shortened: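 Rat striatal crude homogenate (two striata homogenized in Tris buffer with protease inhibitors, pH 7.6; 1000g supernatant). Conversion of L-[3H]-arginine to L-[3H]-citrulline in 25 mM Tris, 30 µM H4-biopterin, 10 µM FAD, 0.1 mM CaCl2, 10 µM L-arginine plus 50 nM tracer. Started with 0.75 mM NADPH; compound 1 mM final in DMSO; 37 °C, 30 min. Citrulline separated on Dowex-50W and counted by scintillation. Blank omits NADPH. Three experiments in triplicate, four rat striata each.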
# [2] = biological target: Kynurenine 3-monooxygenase (Rattus norvegicus) (UniProt O88867); test: Percent kynurenine 3-hydroxylase activity determined by the conversion of L-kynurenine to 3-hydroxykynurenine in rat striatum at 1 mM concentration of compound (value is mean +/- SEM); assay type: tissue-based
# Chain of Kynurenine 3-monooxygenase (Rattus norvegicus) (O88867 whole entry, looked up): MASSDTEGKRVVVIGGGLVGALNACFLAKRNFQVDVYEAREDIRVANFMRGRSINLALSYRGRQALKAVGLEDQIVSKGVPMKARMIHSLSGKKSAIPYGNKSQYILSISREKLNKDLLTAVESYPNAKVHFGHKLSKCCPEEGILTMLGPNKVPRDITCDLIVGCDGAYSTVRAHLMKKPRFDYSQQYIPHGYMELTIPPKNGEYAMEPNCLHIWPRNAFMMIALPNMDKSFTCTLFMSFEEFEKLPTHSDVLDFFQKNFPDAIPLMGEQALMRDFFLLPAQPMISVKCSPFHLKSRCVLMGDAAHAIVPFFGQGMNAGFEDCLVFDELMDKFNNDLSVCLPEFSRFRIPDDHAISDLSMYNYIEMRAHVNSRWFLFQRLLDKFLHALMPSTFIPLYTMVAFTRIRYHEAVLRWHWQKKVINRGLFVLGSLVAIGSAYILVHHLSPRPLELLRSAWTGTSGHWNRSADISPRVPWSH
# Procedure, shortened: (§1)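 Enzyme source: rat striatal pellet (sucrose homogenate, 10000g), resuspended in 0.14 M KCl, 20 mM phosphate, pH 7. Incubation in 0.1 M phosphate, 4 mM MgCl2, 100 µM L-kynurenine with NADPH; compound 1 mM final in DMSO; 37 °C, 60 min. Stopped with cold perchloric acid. 3-Hydroxykynurenine measured by HPLC with electrochemical detection against a DHBA internal standard; activity expressed as nmol/h/g wet brain.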
# [3] = biological target: Kynurenine 3-monooxygenase (Rattus norvegicus) (UniProt O88867); test: Inhibitory activity against kynurenine 3-hydroxylase at 1 mM concentration; procedure, shortened: as §1
# Chain of Nitric oxide synthase 1 (Rattus norvegicus) (P29476 whole entry): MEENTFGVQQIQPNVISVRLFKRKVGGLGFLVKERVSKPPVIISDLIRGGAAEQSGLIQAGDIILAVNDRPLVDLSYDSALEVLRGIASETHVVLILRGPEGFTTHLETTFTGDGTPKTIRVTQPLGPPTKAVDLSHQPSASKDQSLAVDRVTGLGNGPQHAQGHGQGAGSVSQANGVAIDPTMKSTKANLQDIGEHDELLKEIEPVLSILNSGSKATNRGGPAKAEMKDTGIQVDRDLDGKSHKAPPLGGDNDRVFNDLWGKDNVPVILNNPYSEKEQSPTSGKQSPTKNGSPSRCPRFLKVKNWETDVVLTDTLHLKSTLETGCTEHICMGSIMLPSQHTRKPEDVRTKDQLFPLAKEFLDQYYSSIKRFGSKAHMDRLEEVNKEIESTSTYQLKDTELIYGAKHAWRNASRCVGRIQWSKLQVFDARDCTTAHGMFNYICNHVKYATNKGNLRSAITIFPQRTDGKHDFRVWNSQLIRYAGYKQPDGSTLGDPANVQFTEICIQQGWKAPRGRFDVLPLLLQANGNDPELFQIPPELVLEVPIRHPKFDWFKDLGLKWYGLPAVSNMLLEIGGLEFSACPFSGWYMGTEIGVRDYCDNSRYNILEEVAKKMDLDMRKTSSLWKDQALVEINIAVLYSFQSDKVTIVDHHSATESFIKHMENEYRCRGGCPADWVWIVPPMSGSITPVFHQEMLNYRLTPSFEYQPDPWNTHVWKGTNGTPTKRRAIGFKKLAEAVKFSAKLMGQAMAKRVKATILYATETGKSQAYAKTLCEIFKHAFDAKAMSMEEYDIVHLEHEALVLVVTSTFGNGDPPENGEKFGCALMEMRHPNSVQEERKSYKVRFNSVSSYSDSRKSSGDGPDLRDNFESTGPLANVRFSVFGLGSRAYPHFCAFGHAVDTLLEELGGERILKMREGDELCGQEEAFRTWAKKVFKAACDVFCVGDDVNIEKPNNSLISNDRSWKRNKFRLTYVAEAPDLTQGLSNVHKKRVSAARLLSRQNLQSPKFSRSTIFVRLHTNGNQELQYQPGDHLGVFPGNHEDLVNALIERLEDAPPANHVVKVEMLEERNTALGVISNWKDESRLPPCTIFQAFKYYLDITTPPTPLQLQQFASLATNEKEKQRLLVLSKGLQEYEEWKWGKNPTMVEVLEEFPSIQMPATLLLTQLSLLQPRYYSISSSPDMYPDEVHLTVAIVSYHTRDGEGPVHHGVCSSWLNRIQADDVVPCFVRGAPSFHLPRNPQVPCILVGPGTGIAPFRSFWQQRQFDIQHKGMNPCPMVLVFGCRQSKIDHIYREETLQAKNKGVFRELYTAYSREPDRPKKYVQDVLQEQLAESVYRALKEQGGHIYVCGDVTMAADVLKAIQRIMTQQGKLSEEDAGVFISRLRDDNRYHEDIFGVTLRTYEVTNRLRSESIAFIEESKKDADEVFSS
SMILES,inhibition [1],Activity [2],inhibition [3]
COc1ccc(N)c(C2=NN(C(=O)c3ccccc3)CC2)c1,58.9%,,
CCCC(=O)N1CCC(c2cc(Cl)ccc2N)=N1,34.4%,97.7%,
COc1ccc(N)c(C2=NN(C(=O)C3CCC3)CC2)c1,38.3%,96.5%,
CCC(=O)N1CCC(c2cc(Cl)ccc2N)=N1,46.1%,97.7%,
COc1ccc(N)c(C2=NN(C(C)=O)CC2)c1,38%,98.8%,
CCCCC(=O)N1CCC(c2cc(OC)ccc2N)=N1,49.8%,120%,
CCCC(=O)N1CCC(c2ccccc2N)=N1,52.4%,85%,
CCCC(=O)NC(CC(=O)c1cc(OC)ccc1N)C(=O)O (stereo not drawn),45%,88.7%,
CCC(=O)N1CCC(c2ccccc2N)=N1,36.5%,85.2%,

# Further lines, results first:
inhibition [1],Activity [2],inhibition [3],SMILES
38.8%,86.9%,,Nc1ccccc1C1=NN(C(=O)C2CC2)CC1
57%,82.5%,,Nc1ccccc1C1=NN(C(=O)c2ccccc2)CC1
61.1%,106%,,Nc1ccc(Cl)cc1C1=NN(C(=O)c2ccccc2)CC1
68.5%,101%,,COc1ccc(N)c(C(=O)CC(NC(C)=O)C(=O)O)c1 (stereo not drawn)
62.2%,123%,,COc1ccc(N)c(C2=NN(C(=O)C3CC3)CC2)c1
53.3%,81.1%,18.9%,CCC(=O)N1CCC(c2cc(OC)ccc2N)=N1
34.7%,96.4%,,CCCC(=O)N1CCC(c2cc(OC)ccc2N)=N1
33.7%,77.8%,22.1%,CC(=O)N1CCC(c2ccccc2N)=N1
47.6%,111%,,CC(=O)N1CCC(c2cc(Cl)ccc2N)=N1
62.2%,87.4%,,COc1ccc(N)c(C2=NN(C(=O)C3CCCCC3)CC2)c1
49.9%,105%,,COc1ccc(N)c(C2=NN(C(=O)C3CCCC3)CC2)c1
70.2%,98.1%,,Nc1ccc(Cl)cc1C1=NN(C(=O)C2CC2)CC1
